Rows were chosen to be rich in hits. Some 1.6% of all compounds tested hit in one or more screens of this group.
SKN-1 block: inhibitors of C. elegans SKN-1; C. elegans VP596 Pgst-4::GFP/RFP ratio, acrylamide-induced, 24 h; inhibition, % at 21.8 µM; 0.49% of 360,000 active; AID 624304;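 active means interference check ratio from 0.5 to 1.5 plus GFP to RFP signal ratio inhibition reaching or exceeding a fixed threshold, cut at about 30% in these data, passing the limit was not always enough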
TbMetRS inhib: Trypanosoma brucei MetRS inhibition; purified T. brucei MetRS, ATP depletion, Kinase-Glo luminescence; inhibition, % at 11.9 µM; 0.4% of 360,000 active; AID 624268;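 active means inhibition above a per-plate cutoff of the control wells' mean inhibition plus 3 SD, cut at about 5.5% in these data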
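Material: T. brucei methionyl-tRNA synthetase, purified; reagent: substrates ATP, L-methionine and bulk Escherichia coli tRNA; dosing: 11.9 µM single point; timing: 15 min plus 2 h at 25 °C; detection: luminescence of leftover ATP; evaluation: % inhibition; control set: DMSO-only wells as low control; replicates: singlicate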
Rin1 Abl inh: inhibitors of human Rin1-Abl protein interaction; TR-FRET Rin1/Abl binding, biochemical; inhibition, % at 7.35 µM; 0.4% of 360,000 active; AID 588664; in the data active means inhibition above about 5%, passing the limit was not always enough
MT1-MMP act inh: blocks activation of human MT1-MMP. P50281. HT1080 RFP-PRO-GFP cells, GFP/RFP ratio fluorescence, overnight; percent of plate control window, DMSO zero. GFP/RFP ratio change, % at 20 µM. 0.061% of 360,000 active. AID 651647;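 active means GFP/RFP ratio change of at least 30% with cell ATP level not reduced by more than half and red fluorescence within 50% of control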
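Assay system: HT1080 RFP-PRO-GFP cells. Benchmarks: DMSO vehicle wells and RFP-L50D-GFP reporter cell wells. Times: overnight cell settling, then overnight compound exposure, 37 °C, 5% CO2. Compound: 20 µM single dose, 1% DMSO. Read-out basis: GFP/RFP fluorescence ratio.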
Arrestin-AP2 inh: human beta-arrestin and AP2 interaction inhibition. FITC-arrestin peptide / GST-AP2 beads, flow cytometry; AP2 beta2 appendage carries R879A mutation. inhibition, % at 10 µM. 0.31% of 340,000 active;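 active means inhibition above a set limit, near 3 SD of compounds lacking own fluorescence, cut at about 54% in these data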
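System: GST-AP2 R879A bound to glutathione beads, E. coli-expressed. Also added: 50 nM FITC-arrestin peptide. Schedule: compound with beads 12 min RT, then probe 1 h RT. Signal: bead flow cytometry, FITC channel. Read-out basis: percent response.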
TbMetRS confirm: confirmation of Trypanosoma brucei MetRS inhibitors; inhibition, % at 11.9 µM; 93% of 1,400 active; T. brucei MetRS enzyme, luminescence (ATP depletion); shares compounds with TbMetRS inhib; in the data active means inhibition above about 7%
Jurkat cytotox: kills Jurkat cells in T. brucei MetRS counterscreen; shares compounds with TbMetRS inhib; Jurkat cells viability, ATP luminescence; inhibition, % at 8.3 µM; 12% of 1,400 active; AID 624413; in the data active means inhibition above about 15%
TbMetRS FP orth: inhibits T. brucei methionyl tRNA synthetase in orthogonal FP test | shares compounds with TbMetRS inhib | 44% of 1,400 active | purified T. brucei MetRS, fluorescence polarization | inhibition, % at 11.9 µM; in the data active means inhibition above about 17%
Numbers stand for hits; - = inactive; . = no result given.

SMILES	SKN-1 block	TbMetRS inhib	Rin1 Abl inh	MT1-MMP act inh	Arrestin-AP2 inh	TbMetRS confirm	Jurkat cytotox	TbMetRS FP orth
COC(=O)[C@]12CCCCC=C1N(Cc1ccc3c(c1)OCO3)C(=O)[C@H](CC(=O)NCc1ccccc1)C2	-	-	.	-	.	.	.	.
COc1ccc(CCN2C(=S)N(C)C(=O)C2CC(=O)Nc2ccc(F)cc2)cc1 (stereo not given)	-	57.7	-	-	-	80.8	-	50.8
COc1ccc(OCC(O)CNC(=O)Nc2ccccc2)cc1 (stereo not given)	-	9.4	-	-	-	21.1	-	-
COCCN1C(=O)COc2ccccc2C1C(=O)NC1CCCC1 (stereo not given)	-	-	.	-	.	.	.	.
O=C(COc1ccc([N+](=O)[O-])cc1)NCCc1nc2ccccc2[nH]1	-	6.9	-	-	-	12.3	-	-
CN(C(=O)CSc1nnnn1-c1ccc(O)cc1)C1CCCCC1	-	-	-	-	-	.	.	.
O=C(NCCc1nc2ccccc2[nH]1)c1ccc([N+](=O)[O-])cc1	-	36.0	-	-	-	58.2	-	29.2
CCCCNC(=S)N(CCN(CC)CC)Cc1cc2cc3c(cc2[nH]c1=O)OCO3	-	8.8	-	-	-	16.2	-	-
O=C(N/C(=C\c1cccnc1)c1nc2ccccc2[nH]1)c1cccc(Br)c1	-	66.3	-	-	-	80.3	-	57.3
O=C(COC(=O)C1CCN(c2ccc(C(F)(F)F)cn2)CC1)Nc1cccc(F)c1	-	6.0	-	-	-	19.3	-	-
O=C(O)c1cccc(Cn2c(Cl)c(/C=N/NC(=O)c3cc4ccccc4cc3O)sc2=O)c1	-	5.7	-	-	-	17.8	-	33.9
COc1ccc(N2CCN(C(=O)CCCCn3c(=O)[nH]c4ccsc4c3=O)CC2)cc1	-	6.7	-	-	-	12.6	-	-
Cc1nnc(Cc2ccccc2)c2n[nH]c(C)c12	-	-	-	-	.	.	.	.
COc1cccc2[nH]c3c(=O)[nH]cnc3c12	-	-	-	-	-	.	.	.
Cc1cccc(CCN=C(N)NS(=O)(=O)c2ccccc2)c1	-	6.2	-	-	-	14.4	-	-
O=C(Nc1cccc(S(=O)(=O)N2CCCC2)c1)c1cc(=O)[nH]c2ccccc12	-	-	-	-	-	.	.	.
Cc1ccc2[nH]c(=O)c(CN(CC3CCCO3)C(=S)NCc3ccco3)cc2c1 (stereo not given)	-	12.2	-	-	.	23.1	-	-
COc1ccc(Cl)cc1S(=O)(=O)N1CCC(C(=O)NC2CC2)CC1	-	-	-	-	-	.	.	.
CC1=C(C(=O)N(C(C)C)C(C)C)CC(CC(=O)NC(c2ccccc2)c2ccccc2)C(=O)N1Cc1ccc(C(C)(C)C)cc1 (stereo not given)	-	-	-	-	.	.	.	.
COc1ccc(NC(=O)CC2C(=O)N(c3ccc(OC)cc3)C(=O)N2CCc2cccs2)cc1 (stereo not given)	-	10.9	-	-	-	20.5	-	-
O=C1[C@@H]2Cc3c([nH]c4ccccc34)C(c3cccc([N+](=O)[O-])c3)N2C(=O)CN1C1CCN(Cc2ccccc2)CC1 (stereo not given in full)	-	91.3	-	-	-	94.2	-	74.3
COC(=O)c1cc(OC)nc(OC)c1	-	-	-	-	-	.	.	.
CC(C)(C)C(c1nc2ccccc2[nH]1)n1c(-c2cc(Cl)cc(Cl)c2)nc2ccccc21 (stereo not given)	-	-	.	-	.	.	.	.
COC(=O)[C@]12CCCCC=C1N(Cc1ccc3c(c1)OCO3)C(=O)[C@H](CC(=O)NCCCN1CCCC1=O)C2	-	-	.	-	.	.	.	.
COc1ccc(N2CCN(CC(=O)Nc3ccc(C)cc3Br)CC2)cc1	-	-	-	-	-	.	.	.
SMILES	SKN-1 block	TbMetRS inhib	Rin1 Abl inh	MT1-MMP act inh	Arrestin-AP2 inh	TbMetRS confirm	Jurkat cytotox	TbMetRS FP orth
CC(C)(Oc1ccc(Cl)cc1)C(=O)OCc1nc2ccsc2c(=O)[nH]1	-	20.0	-	-	-	64.1	-	37.9
Cc1cc(-c2csc(NC(=O)C3=COCCO3)n2)c(C)n1C	-	-	-	-	-	.	.	.
CN(C)C(=O)c1ccccc1Sc1ccc(Cl)cc1Cl	-	6.0	-	-	-	16.2	-	-
CCN1C(=O)C(CC(=O)Nc2ccc(Br)cc2)N(CCCc2ccccc2)C1=S (stereo not given)	-	65.7	-	-	-	77.1	-	62.2
COc1ccc(C(=O)Nc2ccccc2C(=O)O)cc1Cl	-	-	-	-	-	.	.	.
CCC(C)C(CO)NCCCn1cnc2c(OC)ncnc21 (stereo not given)	-	-	-	-	.	.	.	.
COc1ccc2[nH]c(=O)c(CN(C(C)=O)C3CCCCC3)cc2c1	-	9.6	-	-	-	15.1	-	-
COC(=O)[C@@H]1ON2OCC(C)=C3CCCC[C@@]32[C@H]1C(=O)OC	-	-	.	-	.	.	.	.
Cc1[nH]n(-c2ccccc2)c(=O)c1C(C[N+](=O)[O-])c1ccccc1Cl (stereo not given)	-	-	-	-	-	.	.	.
CC(=O)NCCc1nc2ccccc2[nH]1	-	-	-	-	-	.	.	.
O=C(CC(=O)Nc1ccc(Br)cc1)Nc1ccc(Br)cc1	-	7.0	-	-	-	11.3	-	-
CN(CC(=O)Nc1cccc(F)c1)C(=O)c1ccc(-n2cncn2)c([N+](=O)[O-])c1	-	51.2	-	-	-	83.5	-	50.7
CCN1C(=O)C(CC(=O)Nc2ccc(OC)cc2)N(CCc2ccc(OC)cc2)C1=S (stereo not given)	-	36.4	-	-	-	50.6	-	33.6
O=C(NCCc1nc2ccccc2[nH]1)c1cccc(Br)c1	-	18.6	-	-	-	29.6	-	-
CCc1nc2ccc(C(=O)NCCCN3CCCC3=O)cn2c1N(C)C(=O)C1CCCCC1	-	-	-	-	.	.	.	.
O=C(NCCCCc1ccccc1)Nc1cccc(F)c1	-	10.7	-	-	-	44.2	-	34.9
CC(NC(=O)c1cccc(S(=O)(=O)N2CCCCCC2)c1)c1ccccc1 (stereo not given)	-	-	-	-	-	.	.	.
CN(CC(=O)Nc1ccc(F)c(F)c1F)C(=O)c1ccc(-n2cncn2)c([N+](=O)[O-])c1	-	7.7	-	-	-	32.9	-	17.1
O=C(CSCc1ccc([N+](=O)[O-])cc1)N/N=C/c1cccnc1	-	9.2	-	-	-	34.0	-	-
